Source: ChEMBL document CHEMBL1138229, “Novel cyano- and amidino-substituted derivatives of styryl-2-benzimidazoles and benzimidazo[1,2-a]quinolines. Synthesis, photochemical synthesis, DNA binding, and antitumor evaluation, part 3” (J Med Chem, 2007)
Activity calls are given as the source filed them. No cut-off for these calls is given here.

Assays:
SW-620 [1] = assay: Cell cycle arrest in human SW620 cells assessed as accumulation at Sub G1 phase after 48 hrs at 5 uM; assay type: functional
Procedure, shortened: (§1)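 Cells seeded at 2 × 10^5 per well and incubated overnight before compound at 5 × 10^-6 M. After 24, 48 or 72 h, attached and floating cells were pooled, PBS-washed and fixed in 70% ethanol. RNase A (0.1 µg/µl, 37 °C, 15 min), then propidium iodide 1 µg/mL; flow cytometry of 20 000 events. Results given as percent of cells per phase; significance at p < 0.05.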

SW-620 [2] = assay: Cell cycle arrest in human SW620 cells assessed as accumulation at G2/M phase after 48 hrs at 5 uM; assay type: functional; procedure, shortened: as §1
SW-620 [3] = assay: Antitumor activity against human SW620 cells after 72 hrs by MTT assay; assay type: functional, cell-based; conditions: SW-620, 72 h
Procedure, shortened: (§2)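 Cells from ATCC grown as monolayers in DMEM with 10% FBS, 2 mM L-glutamine, penicillin/streptomycin, 5% CO2, 37 °C. Seeded on day 0 at 1 × 10^4/mL (2 × 10^4/mL for MCF-7). Five 10-fold dilutions (10^-8 to 10^-4 mol/L) added, then 72 h exposure. MTT read at 570 nm; percent growth vs time-zero and untreated controls. IC50 by linear regression; quadruplicates, three experiments.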

SW-620 [4] = assay: Cell cycle arrest in human SW620 cells assessed as accumulation at G1/G0 phase after 48 hrs at 5 uM; assay type: functional; procedure, shortened: as §1
DNA = assay: Binding affinity to calf thymus DNA by thermal melting temperature assay; assay type: nucleic-acid assay; conditions: Bos taurus
Procedure, shortened: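 ct-DNA (as phosphate concentration) in sodium cacodylate buffer pH 7.0, I = 0.05 mol dm-3. Compound/polynucleotide ratio r = 0.3. Absorbance at 260 nm followed against temperature, ligand absorbance subtracted. Tm taken as transition midpoint by first derivative or tangent method. ΔTm = Tm(complex) − Tm(free DNA), averaged over at least two runs, error ±0.5 °C.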

HEp-2 = assay: Antitumor activity against human Hep2 cells after 72 hrs by MTT assay; assay type: functional, cell-based; conditions: HEp-2, 72 h; procedure, shortened: as §2
SW-620 [5] = assay: Cell cycle arrest in human SW620 cells assessed as accumulation at Sub G1 phase after 72 hrs at 5 uM; assay type: functional; procedure, shortened: as §1
SW-620 [6] = assay: Cell cycle arrest in human SW620 cells assessed as accumulation at G1/G0 phase after 72 hrs at 5 uM; assay type: functional; procedure, shortened: as §1
SW-620 [7] = assay: Cell cycle arrest in human SW620 cells assessed as accumulation at G1/G0 phase after 24 hrs at 5 uM; assay type: functional; procedure, shortened: as §1
MCF7 = assay: Antitumor activity against human MCF7 cells after 72 hrs by MTT assay; assay type: functional, cell-based; conditions: MCF7, 72 h; procedure, shortened: as §2
SW-620 [8] = assay: Cell cycle arrest in human SW620 cells assessed as accumulation at S phase after 24 hrs at 5 uM; assay type: functional; procedure, shortened: as §1
SW-620 [9] = assay: Cell cycle arrest in human SW620 cells assessed as accumulation at S phase after 72 hrs at 5 uM; assay type: functional; procedure, shortened: as §1
Homo sapiens = organism: Homo sapiens; assay: Inhibition of Topoisomerase 2-mediated pRYG DNA relaxation activity
Procedure, shortened: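 Supercoiled pRYG plasmid with 8 units purified topo II in assay buffer. Test compound or etoposide added as 2 µL of a 1 mM stock per 20 µL reaction. Incubation 37 °C for 30 min; stopped with SDS, then proteinase K (50 µg/mL, 37 °C, 15 min). Gel electrophoresis, post-stained with ethidium bromide 0.5 µg/mL, UV imaging of supercoiled-to-relaxed conversion.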

SW-620 [10] = assay: Cell cycle arrest in human SW620 cells assessed as accumulation at Sub G1 phase after 24 hrs at 5 uM; assay type: functional; procedure, shortened: as §1
SW-620 [11] = assay: Cell cycle arrest in human SW620 cells assessed as accumulation at G2/M phase after 24 hrs at 5 uM; assay type: functional; procedure, shortened: as §1
[12] = Antiproliferative activity against human […] fibroblast after 72 hrs by MTT assay; assay type: functional; procedure, shortened: as §2
SW-620 [13] = assay: Cell cycle arrest in human SW620 cells assessed as accumulation at G2/M phase after 72 hrs at 5 uM; assay type: functional; procedure, shortened: as §1
HeLa [14] = assay: Antitumor activity against human HeLa cells after 72 hrs by MTT assay; assay type: functional, cell-based; procedure, shortened: as §2
MIA PaCa-2 = assay: Antitumor activity against human MiaPaCa2 cells after 72 hrs by MTT assay; assay type: functional, cell-based; conditions: MIA PaCa-2, 72 h; procedure, shortened: as §2
SW-620 [15] = assay: Cell cycle arrest in human SW620 cells assessed as accumulation at S phase after 48 hrs at 5 uM; assay type: functional; procedure, shortened: as §1
HeLa [16] = assay: Cell cycle arrest in human HeLa cells assessed as accumulation at G0/G1 phase after 48 hrs at 5 uM; assay type: functional; procedure, shortened: as §1
HeLa [17] = assay: Cell cycle arrest in human HeLa cells assessed as accumulation at S phase after 24 hrs at 5 uM; assay type: functional; procedure, shortened: as §1
HeLa [18] = assay: Cell cycle arrest in human HeLa cells assessed as accumulation at G2/M phase after 48 hrs at 5 uM; assay type: functional; procedure, shortened: as §1
HeLa [19] = assay: Cell cycle arrest in human HeLa cells assessed as accumulation at S phase after 72 hrs at 5 uM; assay type: functional; procedure, shortened: as §1
HeLa [20] = assay: Cell cycle arrest in human HeLa cells assessed as accumulation at Sub G1 phase after 24 hrs at 5 uM; assay type: functional; procedure, shortened: as §1
HeLa [21] = assay: Cell cycle arrest in human HeLa cells assessed as accumulation at G0/G1 phase after 72 hrs at 5 uM; assay type: functional; procedure, shortened: as §1
HeLa [22] = assay: Cell cycle arrest in human HeLa cells assessed as accumulation at S phase after 48 hrs at 5 uM; assay type: functional; procedure, shortened: as §1
HeLa [23] = assay: Cell cycle arrest in human HeLa cells assessed as accumulation at G2/M phase after 24 hrs at 5 uM; assay type: functional; procedure, shortened: as §1
HeLa [24] = assay: Cell cycle arrest in human HeLa cells assessed as accumulation at G0/G1 phase after 24 hrs at 5 uM; assay type: functional; procedure, shortened: as §1
HeLa [25] = assay: Cell cycle arrest in human HeLa cells assessed as accumulation at G2/M phase after 72 hrs at 5 uM; assay type: functional; procedure, shortened: as §1
HeLa [26] = assay: Cell cycle arrest in human HeLa cells assessed as accumulation at Sub G1 phase after 72 hrs at 5 uM; assay type: functional; procedure, shortened: as §1
HeLa [27] = assay: Cell cycle arrest in human HeLa cells assessed as accumulation at Sub G1 phase after 48 hrs at 5 uM; assay type: functional; procedure, shortened: as §1

Compound	Activity (SW-620 [1]) [%]	Activity (SW-620 [2]) [%]	IC50 (SW-620 [3]) [µM]	Activity (SW-620 [4]) [%]	ΔTm (DNA) [°C]	IC50 (HEp-2) [µM]	Activity (SW-620 [5]) [%]	Activity (SW-620 [6]) [%]	Activity (SW-620 [7]) [%]	IC50 (MCF7) [µM]	Activity (SW-620 [8]) [%]	Activity (SW-620 [9]) [%]	Activity (Homo sapiens)	Activity (SW-620 [10]) [%]	Activity (SW-620 [11]) [%]	IC50 [12] [µM]	Activity (SW-620 [13]) [%]	IC50 (HeLa [14]) [µM]	IC50 (MIA PaCa-2) [µM]	Activity (SW-620 [15]) [%]	other results
C(=C/c1nc2ccc(C3=NCCN3)cc2[nH]1)/c1ccccc1.Cl	1	15	45	46	1	27	0.8	49	36	17	45	30	Active	0.5	19	99	21	35	25	39	–
Cl.c1ccc2c(c1)ccc1nc3ccc(C4=NCCN4)cc3n12	12	49	0.4	25	4.9	2	13	30	12	2	39	17	Active	3	49	2	54	2	1	26	Activity (HeLa [16]): 34%; Activity (HeLa [17]): 42%; Activity (HeLa [18]): 32%; Activity (HeLa [19]): 32%; Activity (HeLa [20]): 2%; Activity (HeLa [21]): 28%; Activity (HeLa [22]): 36%; Activity (HeLa [23]): 26%; Activity (HeLa [24]): 32%; Activity (HeLa [25]): 40%; Activity (HeLa [26]): 3%; Activity (HeLa [27]): 2%
